Measurements reported in ChEMBL document CHEMBL4837264, “Rational Design, Optimization, and Biological Evaluation of Novel MEK4 Inhibitors against Pancreatic Adenocarcinoma” (ACS Med Chem Lett, 2021).
Active and inactive are the calls of the source. No cut-off for these calls is given here.

Tests used:
[1] = molecular target: Dual specificity mitogen-activated protein kinase kinase 2 (Homo sapiens) (UniProt P36507); test: Inhibition of human MEK2 in human HEK293T cells assessed as reversal of anisomycin-induced decrease of p42/44 MAPK phosphorylation at 100 uM measured after 5 hrs by Western blot assay; format: cell-based
Dual specificity mitogen-activated protein kinase kinase 2 (Homo sapiens), sequence (P36507 whole entry, the tested form may be a part): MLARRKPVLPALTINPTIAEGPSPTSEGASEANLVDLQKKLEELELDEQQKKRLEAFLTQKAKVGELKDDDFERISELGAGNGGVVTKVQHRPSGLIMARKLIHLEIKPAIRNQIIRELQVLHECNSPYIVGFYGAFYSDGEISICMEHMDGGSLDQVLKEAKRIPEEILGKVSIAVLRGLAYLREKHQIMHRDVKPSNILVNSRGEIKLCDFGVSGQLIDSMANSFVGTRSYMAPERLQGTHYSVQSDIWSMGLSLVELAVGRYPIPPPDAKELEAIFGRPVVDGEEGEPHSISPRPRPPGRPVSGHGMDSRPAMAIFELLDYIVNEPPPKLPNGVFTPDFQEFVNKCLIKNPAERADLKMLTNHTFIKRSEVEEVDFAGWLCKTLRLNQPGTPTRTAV
In short: (§1)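 HEK293T cells pretreated with anisomycin (3 μg/mL) for 45 min, then given inhibitor (100 μM) for 5 h. Phospho- and total p42/44 MAPK and p38 MAPK, plus MEK7, detected by Western blot with HSP90 as loading control. Blots representative of at least three biological replicates.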

[2] = molecular target: T1, Dual specificity mitogen-activated protein kinase kinase 5 (Homo sapiens) (UniProt Q13163); test: Inhibition of human wild type partial length MEK5 (L98 to P448 residues) expressed in mammalian expression system at 1 uM measured by Kinomescan assay
T1 sequence (whole entry): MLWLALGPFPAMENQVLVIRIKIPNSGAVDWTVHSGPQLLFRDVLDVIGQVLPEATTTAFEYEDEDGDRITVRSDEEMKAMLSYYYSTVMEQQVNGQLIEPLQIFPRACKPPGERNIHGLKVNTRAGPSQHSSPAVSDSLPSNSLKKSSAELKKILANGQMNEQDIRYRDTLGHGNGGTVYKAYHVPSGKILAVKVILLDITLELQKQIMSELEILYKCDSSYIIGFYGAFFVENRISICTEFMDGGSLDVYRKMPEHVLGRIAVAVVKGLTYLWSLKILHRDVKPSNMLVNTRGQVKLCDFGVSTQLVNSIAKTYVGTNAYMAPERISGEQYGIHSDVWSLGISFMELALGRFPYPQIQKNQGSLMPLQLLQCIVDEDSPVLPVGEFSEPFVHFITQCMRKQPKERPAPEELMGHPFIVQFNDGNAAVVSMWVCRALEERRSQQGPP

MIA PaCa-2 [3] = test: Antiproliferative activity against human MIA PaCa-2 cells assessed as inhibition of cell proliferation measured after 72 hrs; format: functional, cell-based
In short: (§2)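 Cells (~30,000; HEK293T, or pancreatic CD18 and MiaPaCa2) exposed to DMSO or a range of inhibitor doses for 72 h, then trypsinized and counted. Counts normalized to the DMSO control. Mean ± SD; three biological replicates; one-way ANOVA.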

[4] = molecular target: T2, Dual specificity mitogen-activated protein kinase kinase 3 (Homo sapiens) (UniProt P46734); test: Inhibition of human wild type full length MEK3 (M1 to S318) expressed in mammalian expression system at 1 uM measured by Kinomescan assay
T2 sequence (whole entry): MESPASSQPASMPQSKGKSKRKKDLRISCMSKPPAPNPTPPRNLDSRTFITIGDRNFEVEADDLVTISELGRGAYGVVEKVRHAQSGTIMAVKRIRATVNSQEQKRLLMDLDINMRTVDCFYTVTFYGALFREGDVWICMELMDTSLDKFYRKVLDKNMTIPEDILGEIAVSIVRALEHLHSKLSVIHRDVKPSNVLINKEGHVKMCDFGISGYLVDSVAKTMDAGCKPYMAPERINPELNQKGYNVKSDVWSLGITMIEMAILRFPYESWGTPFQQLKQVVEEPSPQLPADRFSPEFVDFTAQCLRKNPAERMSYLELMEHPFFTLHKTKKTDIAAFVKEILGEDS

Cytochrome P450 3A4 = Cytochrome P450 3A4 (Homo sapiens, UniProt P08684); test: Inhibition of CYP3A4 (unknown origin); format: ADME
Cytochrome P450 3A4, sequence (P08684 whole entry, the tested form may be a part): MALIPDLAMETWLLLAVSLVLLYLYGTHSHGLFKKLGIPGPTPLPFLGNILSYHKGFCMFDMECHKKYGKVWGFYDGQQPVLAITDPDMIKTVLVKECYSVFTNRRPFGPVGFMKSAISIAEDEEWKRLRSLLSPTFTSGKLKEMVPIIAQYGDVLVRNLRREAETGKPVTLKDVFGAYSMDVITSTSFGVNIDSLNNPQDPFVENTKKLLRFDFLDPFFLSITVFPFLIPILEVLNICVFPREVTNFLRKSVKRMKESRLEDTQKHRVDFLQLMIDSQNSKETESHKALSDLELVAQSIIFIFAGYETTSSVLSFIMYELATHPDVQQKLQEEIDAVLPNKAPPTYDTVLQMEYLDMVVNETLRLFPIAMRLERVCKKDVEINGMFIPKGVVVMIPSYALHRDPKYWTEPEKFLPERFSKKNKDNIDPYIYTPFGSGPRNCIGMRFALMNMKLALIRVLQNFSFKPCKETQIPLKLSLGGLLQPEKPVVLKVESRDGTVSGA

[5] = molecular target: T3, Dual specificity mitogen-activated protein kinase kinase 6 (Homo sapiens) (UniProt P52564); test: Inhibition of human wild type partial length MEK6 (K36 to D344 residues) expressed in bacterial expression system at 1 uM measured by Kinomescan assay
T3 sequence (whole entry): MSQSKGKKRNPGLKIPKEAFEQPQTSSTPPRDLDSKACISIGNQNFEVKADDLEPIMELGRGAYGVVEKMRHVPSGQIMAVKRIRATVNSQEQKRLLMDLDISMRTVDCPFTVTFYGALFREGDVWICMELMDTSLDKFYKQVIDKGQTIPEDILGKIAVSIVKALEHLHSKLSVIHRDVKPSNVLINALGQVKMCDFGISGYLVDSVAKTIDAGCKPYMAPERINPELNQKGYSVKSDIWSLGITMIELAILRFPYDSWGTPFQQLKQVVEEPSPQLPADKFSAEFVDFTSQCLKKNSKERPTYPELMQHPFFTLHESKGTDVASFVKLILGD

[6] = Metabolic stability in human liver microsomes assessed as half life by microsome assay; format: ADME
Cytochrome P450 2C9 = Cytochrome P450 2C9 (Homo sapiens, UniProt P11712); test: Inhibition of CYP2C9 (unknown origin); format: ADME
Cytochrome P450 2C9, sequence (P11712 whole entry, the tested form may be a part): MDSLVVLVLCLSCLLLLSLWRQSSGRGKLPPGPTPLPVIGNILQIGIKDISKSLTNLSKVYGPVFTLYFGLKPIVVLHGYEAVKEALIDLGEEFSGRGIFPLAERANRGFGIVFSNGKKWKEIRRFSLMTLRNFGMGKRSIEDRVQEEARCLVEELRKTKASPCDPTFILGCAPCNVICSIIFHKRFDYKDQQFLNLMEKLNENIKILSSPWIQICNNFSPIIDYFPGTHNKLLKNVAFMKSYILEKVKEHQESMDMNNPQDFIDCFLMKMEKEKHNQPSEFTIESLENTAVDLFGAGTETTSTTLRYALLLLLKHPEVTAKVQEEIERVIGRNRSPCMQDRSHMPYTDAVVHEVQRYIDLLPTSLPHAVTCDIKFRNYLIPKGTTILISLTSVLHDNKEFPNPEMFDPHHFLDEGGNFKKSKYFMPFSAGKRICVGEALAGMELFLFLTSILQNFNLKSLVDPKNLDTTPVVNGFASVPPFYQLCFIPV

[7] = molecular target: T1, Dual specificity mitogen-activated protein kinase kinase 5 (Homo sapiens); test: Inhibition of human wild type partial length MEK5 (L98 to P448 residues) expressed in mammalian expression system at 10 uM measured by Kinomescan assay
In short: (§3)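 Kinome-wide binding scan on the scanEDGE DiscoverX platform, covering 97 kinases, each tested at a single compound concentration of 10 μM.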

[8] = molecular target: T3, Dual specificity mitogen-activated protein kinase kinase 6 (Homo sapiens); test: Inhibition of human wild type partial length MEK6 (K36 to D344 residues) expressed in bacterial expression system at 10 uM measured by Kinomescan assay; in short: as §3
[9] = molecular target: Dual specificity mitogen-activated protein kinase kinase 1 (Homo sapiens) (UniProt Q02750); test: Inhibition of human MEK1 in human HPAF-II cells assessed as decrease of p42/44 MAPK phosphorylation in presence of U0126 at 10 uM measured after 5 hrs by Westren blot assay; format: cell-based
Dual specificity mitogen-activated protein kinase kinase 1 (Homo sapiens), sequence (Q02750 whole entry): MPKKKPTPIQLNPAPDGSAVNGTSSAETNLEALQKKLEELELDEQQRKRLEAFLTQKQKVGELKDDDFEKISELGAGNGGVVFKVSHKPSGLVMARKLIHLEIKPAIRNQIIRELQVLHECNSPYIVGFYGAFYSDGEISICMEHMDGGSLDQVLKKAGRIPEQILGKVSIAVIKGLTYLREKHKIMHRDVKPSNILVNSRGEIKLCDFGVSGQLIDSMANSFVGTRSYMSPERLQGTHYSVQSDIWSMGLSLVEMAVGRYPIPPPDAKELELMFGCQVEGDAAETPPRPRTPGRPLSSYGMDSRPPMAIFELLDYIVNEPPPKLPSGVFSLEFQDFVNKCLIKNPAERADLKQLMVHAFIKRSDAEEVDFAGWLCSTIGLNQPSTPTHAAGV
In short: (§4)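 CD18 or MiaPaCa2 cells pretreated with U0126 (1 or 5 μM) for 1 h, then MEK4 inhibitor (10 μM) added for 5 h. Phospho- and total p42/44 MAPK detected by Western blot with HSP90 as loading control. Blots representative of at least three biological replicates.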

Cytochrome P450 3A5 = Cytochrome P450 3A5 (Homo sapiens, UniProt P20815); test: Inhibition of CYP3A5 (unknown origin); format: ADME
Cytochrome P450 3A5, sequence (P20815 whole entry): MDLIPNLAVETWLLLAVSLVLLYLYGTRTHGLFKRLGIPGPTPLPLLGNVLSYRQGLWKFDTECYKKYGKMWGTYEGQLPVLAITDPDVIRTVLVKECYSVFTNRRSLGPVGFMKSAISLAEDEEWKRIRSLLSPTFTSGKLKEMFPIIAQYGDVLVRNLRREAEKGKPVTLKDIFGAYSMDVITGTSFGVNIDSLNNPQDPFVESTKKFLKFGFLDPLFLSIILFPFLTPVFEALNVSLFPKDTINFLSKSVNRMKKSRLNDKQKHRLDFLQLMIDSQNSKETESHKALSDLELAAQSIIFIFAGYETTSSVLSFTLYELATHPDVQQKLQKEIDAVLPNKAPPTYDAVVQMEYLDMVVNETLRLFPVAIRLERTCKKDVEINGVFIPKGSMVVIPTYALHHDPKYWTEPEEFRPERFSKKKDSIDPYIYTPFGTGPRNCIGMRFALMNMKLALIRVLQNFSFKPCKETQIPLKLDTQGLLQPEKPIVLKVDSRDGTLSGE

MIA PaCa-2 [10] = test: Antiproliferative activity against human MIA PaCa-2 cells assessed as inhibition of cell proliferation in presence of […] at 10 uM measured after 72 hrs; format: functional, cell-based
In short: (§5)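 CD18 or MiaPaCa2 cells (~30,000) treated for 72 h with DMSO, U0126 (1 or 5 μM), MEK4 inhibitor (10 μM), or the combination. Cells trypsinized and counted, with counts normalized to DMSO; two-way ANOVA. Interaction expressed as CDI = AB/(A × B) from the normalized ratios, mean ± SEM of three biological replicates.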

[11] = molecular target: Dual specificity mitogen-activated protein kinase kinase 2 (Homo sapiens) (UniProt P36507); test: Inhibition of human MEK2 in human HPAF-II cells assessed as decrease of p42/44 MAPK phosphorylation in presence of U0126 at 10 uM measured after 5 hrs by Westren blot assay; format: cell-based
[12] = molecular target: T2, Dual specificity mitogen-activated protein kinase kinase 3 (Homo sapiens); test: Inhibition of human MEK3 in human HEK293T cells assessed as inhibition of anisomycin-induced p38 MAPK phosphorylation at 100 uM measured after 5 hrs by Western blot assay; format: cell-based; in short: as §1
[13] = molecular target: T4, Dual specificity mitogen-activated protein kinase kinase 7 (Homo sapiens) (UniProt O14733); test: Inhibition of human MEK7 in human HEK293T cells assessed as decrease of MEK7 expression in presence of anisomycin at 100 uM measured after 5 hrs by Western blot assay; format: cell-based
T4 sequence (whole entry): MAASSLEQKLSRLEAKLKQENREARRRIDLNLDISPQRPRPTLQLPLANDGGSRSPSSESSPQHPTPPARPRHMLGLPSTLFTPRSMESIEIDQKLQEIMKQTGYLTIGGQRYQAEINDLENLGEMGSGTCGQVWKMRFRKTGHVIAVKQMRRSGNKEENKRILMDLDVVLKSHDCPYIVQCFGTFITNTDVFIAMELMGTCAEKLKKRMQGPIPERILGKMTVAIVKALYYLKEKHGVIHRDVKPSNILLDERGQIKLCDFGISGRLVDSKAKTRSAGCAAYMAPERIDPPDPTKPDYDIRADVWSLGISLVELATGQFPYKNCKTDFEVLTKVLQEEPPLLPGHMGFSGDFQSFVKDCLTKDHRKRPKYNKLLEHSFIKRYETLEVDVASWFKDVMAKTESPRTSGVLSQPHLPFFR
In short: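 HEK293T cells pretreated with anisomycin (3 μg/mL) for 45 min, then exposed to inhibitor (100 μM) for 5 h. MEK7 levels were read by Western blot with HSP90 as loading control. Blots are representative of at least three biological replicates.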

[14] = molecular target: Dual specificity mitogen-activated protein kinase kinase 2 (Homo sapiens) (UniProt P36507); test: Inhibition of human MEK2 in human MIA PaCa-2 cells assessed as decrease of p42/44 MAPK phosphorylation in presence of U0126 at 10 uM measured after 5 hrs by Westren blot assay; format: cell-based; in short: as §4
[15] = molecular target: T4, Dual specificity mitogen-activated protein kinase kinase 7 (Homo sapiens); test: Inhibition of human wild type full length MEK7 (M1 to R417 residues) expressed in mammalian expression system at 1 uM measured by Kinomescan assay
HPAF-II [16] = test: Antiproliferative activity against human HPAF-II cells assessed as inhibition of cell proliferation in presence of […] at 10 uM measured after 72 hrs; format: functional, cell-based; in short: as §5
[17] = molecular target: Dual specificity mitogen-activated protein kinase kinase 1 (Homo sapiens) (UniProt Q02750); test: Inhibition of human MEK1 in human HEK293T cells assessed as reversal of anisomycin-induced decrease of p42/44 MAPK phosphorylation at 100 uM measured after 5 hrs by Western blot assay; format: cell-based; in short: as §1
Cytochrome P450 2D6 = Cytochrome P450 2D6 (Homo sapiens, UniProt P10635); test: Inhibition of CYP2D6 (unknown origin); format: ADME
Cytochrome P450 2D6, sequence (P10635 whole entry, the tested form may be a part): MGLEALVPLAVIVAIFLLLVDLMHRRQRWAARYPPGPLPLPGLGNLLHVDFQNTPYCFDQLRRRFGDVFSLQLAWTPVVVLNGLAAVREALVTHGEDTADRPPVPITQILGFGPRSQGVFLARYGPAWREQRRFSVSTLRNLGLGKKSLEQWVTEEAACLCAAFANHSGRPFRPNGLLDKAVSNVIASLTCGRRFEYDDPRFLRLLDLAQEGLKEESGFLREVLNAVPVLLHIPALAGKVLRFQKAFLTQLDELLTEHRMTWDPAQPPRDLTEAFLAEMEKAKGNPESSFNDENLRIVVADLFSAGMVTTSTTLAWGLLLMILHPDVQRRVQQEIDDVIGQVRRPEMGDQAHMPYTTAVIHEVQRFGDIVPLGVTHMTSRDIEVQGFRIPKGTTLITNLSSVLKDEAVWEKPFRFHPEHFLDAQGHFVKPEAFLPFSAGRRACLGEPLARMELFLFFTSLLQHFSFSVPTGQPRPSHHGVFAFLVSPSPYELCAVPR

[18] = molecular target: T4, Dual specificity mitogen-activated protein kinase kinase 7 (Homo sapiens); test: Inhibition of human wild type full length MEK7 (M1 to R417 residues) expressed in mammalian expression system at 10 uM measured by Kinomescan assay
Cytochrome P450 1A2 = Cytochrome P450 1A2 (Homo sapiens, UniProt P05177); test: Inhibition of CYP1A2 (unknown origin); format: ADME
Cytochrome P450 1A2, sequence (P05177 whole entry): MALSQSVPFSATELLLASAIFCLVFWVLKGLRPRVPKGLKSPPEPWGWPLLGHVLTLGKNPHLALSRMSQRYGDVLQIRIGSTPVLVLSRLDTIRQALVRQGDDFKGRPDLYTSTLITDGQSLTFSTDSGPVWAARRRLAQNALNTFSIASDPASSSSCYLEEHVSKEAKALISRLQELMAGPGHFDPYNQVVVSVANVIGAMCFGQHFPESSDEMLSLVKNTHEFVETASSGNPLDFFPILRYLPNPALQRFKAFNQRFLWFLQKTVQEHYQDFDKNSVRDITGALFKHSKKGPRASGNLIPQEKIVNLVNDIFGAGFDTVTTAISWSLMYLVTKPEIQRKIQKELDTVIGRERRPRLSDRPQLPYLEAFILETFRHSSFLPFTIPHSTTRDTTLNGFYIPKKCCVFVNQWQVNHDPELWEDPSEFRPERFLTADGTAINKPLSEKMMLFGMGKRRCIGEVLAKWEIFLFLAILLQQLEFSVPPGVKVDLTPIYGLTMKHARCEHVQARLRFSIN

[19] = molecular target: T2, Dual specificity mitogen-activated protein kinase kinase 3 (Homo sapiens); test: Inhibition of human wild type full length MEK3 (M1 to S318) expressed in mammalian expression system at 10 uM measured by Kinomescan assay; in short: as §3
HPAF-II [20] = test: Antiproliferative activity against human HPAF-II cells assessed as inhibition of cell proliferation measured after 72 hrs; format: functional, cell-based; in short: as §2
[21] = molecular target: Dual specificity mitogen-activated protein kinase kinase 1 (Homo sapiens) (UniProt Q02750); test: Inhibition of human MEK1 in human MIA PaCa-2 cells assessed as decrease of p42/44 MAPK phosphorylation in presence of U0126 at 10 uM measured after 5 hrs by Westren blot assay; format: cell-based; in short: as §4
Cytochrome P450 2C19 = Cytochrome P450 2C19 (Homo sapiens, UniProt P33261); test: Inhibition of CYP2C19 (unknown origin); format: ADME
Cytochrome P450 2C19, sequence (P33261 whole entry): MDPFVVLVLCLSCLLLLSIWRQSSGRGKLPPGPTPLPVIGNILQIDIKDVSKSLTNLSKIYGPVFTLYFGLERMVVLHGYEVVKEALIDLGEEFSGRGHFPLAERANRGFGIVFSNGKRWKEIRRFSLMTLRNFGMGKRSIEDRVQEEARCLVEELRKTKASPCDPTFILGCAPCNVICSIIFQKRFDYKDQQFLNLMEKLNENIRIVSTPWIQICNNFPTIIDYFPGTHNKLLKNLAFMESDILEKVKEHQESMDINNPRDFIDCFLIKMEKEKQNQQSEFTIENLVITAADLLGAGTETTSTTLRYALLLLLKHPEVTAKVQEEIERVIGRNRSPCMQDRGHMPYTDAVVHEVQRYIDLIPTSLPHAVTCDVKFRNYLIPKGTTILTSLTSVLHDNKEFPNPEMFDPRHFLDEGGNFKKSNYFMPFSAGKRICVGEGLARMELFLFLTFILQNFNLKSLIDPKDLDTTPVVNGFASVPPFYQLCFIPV

[22] = molecular target: T3, Dual specificity mitogen-activated protein kinase kinase 6 (Homo sapiens); test: Inhibition of human MEK6 in human HEK293T cells assessed as inhibition of anisomycin-induced p38 MAPK phosphorylation at 100 uM measured after 5 hrs by Western blot assay; format: cell-based; in short: as §1

inhibition [1]: Active
inhibition [2]: 22%
inhibition [4]: 40%
inhibition (INH) (Cytochrome P450 3A4): Not Active
inhibition [5]: 12%
half-life [6]: 1.9 h
inhibition (INH) (Cytochrome P450 2C9): Not Active
inhibition [7]: 76%
inhibition [8]: 50%
inhibition [9]: Active
inhibition (INH) (Cytochrome P450 3A5): Not Active
inhibition [11]: Active
inhibition [12]: inactive
inhibition [13]: inactive
inhibition [14]: Active
inhibition [15]: 58%
inhibition [17]: Active
inhibition (INH) (Cytochrome P450 2D6): Not Active
inhibition [18]: 79%
inhibition (INH) (Cytochrome P450 1A2): Active
inhibition [19]: 91%
inhibition [21]: Active
inhibition (INH) (Cytochrome P450 2C19): Active
inhibition [22]: inactive
SMILES: NS(=O)(=O)c1ccc(-c2n[nH]c3cc(F)ccc23)cc1
Activity (MIA PaCa-2 [3]): Active
Activity (MIA PaCa-2 [10]): Active
Activity (HPAF-II [16]): Active
Activity (HPAF-II [20]): Active
